Data on four molecules can be found in ChEMBL document CHEMBL4145471, “New 1,5 and 2,5-disubstituted tetrazoles-dependent activity towards surface barrier of Candida albicans” (Eur J Med Chem, 2018).

Common to all, as to assay type: functional
For assay [1], the system named is Candida albicans. Put plainly: Antifungal activity against Candida albicans ATCC 90028 at 0.5 ug/ml after 18 hrs relative to control. A digest of the protocol:
(§1)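 Planktonic broth microdilution per M27-A3 in MOPS-buffered RPMI 1640 (pH 7.0), final inoculum 1.8×10^3 cells/mL, compounds 0.0313–16 µg/mL from 1600 µg/mL stocks in ethanol or DMSO. Incubated at 35°C without agitation; OD405 read at 18 and 48 h. % inhibition was derived from test, sterility (no inoculum) and solvent growth-control wells. Amphotericin B at 0.5 µg/mL served as the 100% control.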

The subject of assay [2] is Candida albicans. Kind of assay: Antifungal activity against Candida albicans ATCC 90028 at 0.0313 ug/ml after 48 hrs relative to control.
Assay [3] relates to Candida albicans. Put plainly: Antifungal activity against Candida albicans ATCC 90028 at 2 ug/ml after 48 hrs relative to control. A digest of the protocol: as §1
In assay [4] the test system is Candida albicans. Kind of assay: Antifungal activity against Candida albicans ATCC 90028 at 0.25 ug/ml after 18 hrs relative to control. A digest of the protocol:
(§2)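 Fluconazole (water stock, diluted in RPMI 1640) tested by CLSI M27-A3 broth microdilution against C. albicans ATCC 90028. Inoculum 1.8×10^3 cells/mL in RPMI 1640 buffered with MOPS, pH 7.0. Incubation at 35°C without agitation, read at 18 and 48 h. Growth by OD405 and visually; inhibition % calculated against solvent growth-control wells after subtracting sterility-control wells.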

Assay [5] has as its system Candida albicans. Put plainly: Antifungal activity against Candida albicans ATCC 90028 at 8 ug/ml after 18 hrs relative to control. In short, it runs like this:
as §1

The subject of assay [6] is Candida albicans. Kind of assay: Fungicidal activity against Candida albicans ATCC 90028 at 16 ug/ml after 48 hrs by M27-A3 microdilution method. A digest of the protocol:
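After 48 h at 35°C in M27-A3 microdilution plates (compound at 16 µg/mL), 50 µL aliquots from treated and solvent-control wells were diluted 10^4 in PBS and plated on drug-free Sabouraud dextrose agar, then incubated 48 h at 35°C. Reduction R = lg CFU/mL control − lg CFU/mL treated; R ≥ 3 defined as fungicidal.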
(In general: Dilution methods test growth across graded concentrations, often in twofold steps.)

For assay [7], the system named is Candida albicans. Kind of assay: Antifungal activity against Candida albicans ATCC 90028 at 0.25 ug/ml after 48 hrs relative to control. A digest of the protocol: as §2
Assay [8] concerns Candida albicans. Kind of assay: Antifungal activity against Candida albicans ATCC 90028 at 1 ug/ml after 18 hrs relative to control. A digest of the protocol:
as §1

Assay [9] relates to Candida albicans. Kind of assay: Antifungal activity against Candida albicans ATCC 90028 at 0.0625 ug/ml after 48 hrs relative to control. A digest of the protocol: as §1
Assay [10] relates to Candida albicans. Kind of assay: Antifungal activity against Candida albicans ATCC 90028 at 0.125 ug/ml after 18 hrs relative to control. A digest of the protocol:
as §1

The test system of assay [11] is Candida albicans. Put plainly: Antifungal activity against Candida albicans ATCC 90028 at 0.5 ug/ml after 48 hrs relative to control. A digest of the protocol:
as §1

Assay [12] has as its system Candida albicans. Kind of assay: Antifungal activity against Candida albicans ATCC 90028 at 0.0313 ug/ml after 18 hrs relative to control.
Assay [13] has as its system Candida albicans. Put plainly: Antifungal activity against Candida albicans ATCC 90028 at 16 ug/ml after 18 hrs relative to control. In short, it runs like this:
as §1

For assay [14], the system named is Candida albicans. Kind of assay: Antifungal activity against Candida albicans ATCC 90028 at 1 ug/ml after 48 hrs relative to control. In short, it runs like this: as §1
In assay [15] the test system is Candida albicans. Kind of assay: Antifungal activity against Candida albicans ATCC 90028 at 0.125 ug/ml after 48 hrs relative to control. A digest of the protocol: as §1
Assay [16] has as its system Candida albicans. Put plainly: Antifungal activity against Candida albicans ATCC 90028 at 0.0625 ug/ml after 18 hrs relative to control.
The subject of assay [17] is Candida albicans. Kind of assay: Antifungal activity against Candida albicans ATCC 90028 at 16 ug/ml after 48 hrs relative to control. In short, it runs like this: as §1
Assay [18] concerns Candida albicans. Kind of assay: Antifungal activity against Candida albicans ATCC 90028 at 2 ug/ml after 18 hrs relative to control. A digest of the protocol:
as §1

The test system of assay [19] is Candida albicans. Kind of assay: Antifungal activity against Candida albicans ATCC 90028 at 8 ug/ml after 48 hrs relative to control. In short, it runs like this: as §1
The test system of assay [20] is Candida albicans. Put plainly: Antifungal activity against Candida albicans ATCC 90028 at 4 ug/ml after 18 hrs relative to control. A digest of the protocol:
as §1

The subject of assay [21] is Candida albicans. Kind of assay: Antifungal activity against Candida albicans ATCC 90028 at 4 ug/ml after 48 hrs relative to control. In short, it runs like this:
as §1

With `Cc1ccc(-c2nnn(CCCCl)n2)cc1`, the Activity in the assay with Candida albicans [1] is listed as 97.59%; in the assay on Candida albicans [2], 98.94%; in the assay on Candida albicans [3] it was 98.87%; in the assay with Candida albicans [4], 99.45%; in the assay with Candida albicans [5], 99.06%; in the assay with Candida albicans [6], 0.65 log10CFU/ml. For the same molecule, the Activity was found to be 98.79% in the assay on Candida albicans [7]; 99.6% with Candida albicans [8]; 99.12% with Candida albicans [9]; 98.66% in the assay with Candida albicans [10]; 98.95% in the assay on Candida albicans [11]; 98.95% in the assay with Candida albicans [12]. The Activity worked out at 98.46% with Candida albicans [13]; 98.65% in the assay with Candida albicans [14]; 98.92% with Candida albicans [15]; 99.06% with Candida albicans [16]; 98.26% with Candida albicans [17]; 98.39% in the assay on Candida albicans [18]. Besides, the Activity in the assay on Candida albicans [19] came to 99.08%; in the assay with Candida albicans [20], 99.63%; in the assay with Candida albicans [21], 98.84%.

For the molecule `CCOC(=O)CCn1nnnc1-c1ccc(C)cc1`, the Activity in the assay on Candida albicans [1] was 98.88%; with Candida albicans [2], 99.34%; in the assay with Candida albicans [3], 97.05%; in the assay with Candida albicans [4] it was 95.87%; with Candida albicans [5] it was 98.51%; in the assay on Candida albicans [6] it was -0.54 log10CFU/ml. The Activity is on record as 98.72% in the assay on Candida albicans [7]; 98.46% in the assay on Candida albicans [8]; 99.11% in the assay on Candida albicans [9]; 99.61% in the assay with Candida albicans [10]; 99.08% in the assay with Candida albicans [11]; 99.74% in the assay with Candida albicans [12]. For the same molecule, the Activity was determined as 98.97% in the assay on Candida albicans [13]; 99.04% with Candida albicans [14]; 98.94% with Candida albicans [15]; 99.59% in the assay with Candida albicans [16]; 98.82% with Candida albicans [17]; 89.93% in the assay with Candida albicans [18]. The Activity is recorded as 98.86% in the assay with Candida albicans [19], 99.94% in the assay on Candida albicans [20] and 99.01% with Candida albicans [21].

As to `ClCCCn1nnc(-c2ccccc2)n1`, the Activity in the assay on Candida albicans [1] is given as 99.1%; in the assay on Candida albicans [2] it was 99.38%; in the assay on Candida albicans [3] it was 99.57%; in the assay with Candida albicans [4], 98.55%; with Candida albicans [5] it was 99.54%; in the assay with Candida albicans [6], -0.23 log10CFU/ml. In addition, the Activity turned out to be 99.16% in the assay on Candida albicans [7]; 62.02% in the assay with Candida albicans [8]; 99.76% in the assay with Candida albicans [9]; 99.65% with Candida albicans [10]; 99.16% with Candida albicans [11]; 99.51% in the assay with Candida albicans [12]. Besides, the Activity in the assay on Candida albicans [13] is on record as 99.36%; in the assay on Candida albicans [14], 97.6%; with Candida albicans [15] it was 99.19%; in the assay with Candida albicans [16] it was 99.99%; in the assay with Candida albicans [17] it was 99.22%; with Candida albicans [18] it was 99.25%. The Activity worked out at 99.63% with Candida albicans [19], 99.53% in the assay with Candida albicans [20] and 99.29% in the assay on Candida albicans [21].

`CCOC(=O)CCn1nnc(-c2ccccc2Cl)n1`: the Activity is on record as 96.86% in the assay with Candida albicans [1]; 99.27% in the assay on Candida albicans [2]; 99.41% in the assay with Candida albicans [3]; 99.86% with Candida albicans [4]; 99.23% in the assay on Candida albicans [5]; 0.19 log10CFU/ml with Candida albicans [6]. Moreover, the Activity in the assay on Candida albicans [7] is recorded as 99.09%; in the assay on Candida albicans [8] it was 99.38%; in the assay with Candida albicans [9], 98.78%; in the assay on Candida albicans [10], 99.97%; with Candida albicans [11], 98.84%; in the assay with Candida albicans [12] it was 97.51%. Besides, the Activity in the assay with Candida albicans [13] was 100%; with Candida albicans [14], 98.86%; with Candida albicans [15], 98.82%; in the assay on Candida albicans [16], 99.86%; in the assay on Candida albicans [17], 98.83%; with Candida albicans [18] it was 99.98%. Besides, the Activity in the assay with Candida albicans [19] was determined as 98.84%; with Candida albicans [20] it was 100%; with Candida albicans [21], 99.05%.
